Laboratory results: ChEMBL document CHEMBL1157934, “Sugar-based peptidomimetics as potential inhibitors of the vascular endothelium growth factor binding to neuropilin-1” (Bioorg Med Chem, 2010)
Active and inactive are the calls of the source. No cut-off for these calls is given here. Residues, ends and D or L forms follow the SMILES beside them. *: point of attachment. X1 = O=C(c1ccc(-c2c3nc(c(-c4ccccc4)c4ccc([nH]4)c(-c4ccccc4)c4nc(c(-c5ccccc5)c5ccc2[nH]5)C=C4)CC3)cc1)*; Ahx = NCCCCCC(=O)O

molecular target: T1, Neuropilin-1 (Homo sapiens, UniProt O14786); experiment: Displacement of biotinylated VEGF165 from recombinant NRP1 after 2 hrs by competitive binding assay
Summary of the method: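 Plates coated overnight at room temperature with recombinant chimeric NRP-1 in PBS, then blocked with PBS/0.5% BSA for 1 h at 37 °C. Biotinylated VEGF165 (5 ng/mL; 110 pM), with heparin present, competed with increasing competitor concentrations for 2 h at room temperature. Bound label was detected with streptavidin-HRP, 20 min at room temperature, then stopped and read at 450 nm. IC50 was derived by the median effect method.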

T1 sequence (O14786 whole entry): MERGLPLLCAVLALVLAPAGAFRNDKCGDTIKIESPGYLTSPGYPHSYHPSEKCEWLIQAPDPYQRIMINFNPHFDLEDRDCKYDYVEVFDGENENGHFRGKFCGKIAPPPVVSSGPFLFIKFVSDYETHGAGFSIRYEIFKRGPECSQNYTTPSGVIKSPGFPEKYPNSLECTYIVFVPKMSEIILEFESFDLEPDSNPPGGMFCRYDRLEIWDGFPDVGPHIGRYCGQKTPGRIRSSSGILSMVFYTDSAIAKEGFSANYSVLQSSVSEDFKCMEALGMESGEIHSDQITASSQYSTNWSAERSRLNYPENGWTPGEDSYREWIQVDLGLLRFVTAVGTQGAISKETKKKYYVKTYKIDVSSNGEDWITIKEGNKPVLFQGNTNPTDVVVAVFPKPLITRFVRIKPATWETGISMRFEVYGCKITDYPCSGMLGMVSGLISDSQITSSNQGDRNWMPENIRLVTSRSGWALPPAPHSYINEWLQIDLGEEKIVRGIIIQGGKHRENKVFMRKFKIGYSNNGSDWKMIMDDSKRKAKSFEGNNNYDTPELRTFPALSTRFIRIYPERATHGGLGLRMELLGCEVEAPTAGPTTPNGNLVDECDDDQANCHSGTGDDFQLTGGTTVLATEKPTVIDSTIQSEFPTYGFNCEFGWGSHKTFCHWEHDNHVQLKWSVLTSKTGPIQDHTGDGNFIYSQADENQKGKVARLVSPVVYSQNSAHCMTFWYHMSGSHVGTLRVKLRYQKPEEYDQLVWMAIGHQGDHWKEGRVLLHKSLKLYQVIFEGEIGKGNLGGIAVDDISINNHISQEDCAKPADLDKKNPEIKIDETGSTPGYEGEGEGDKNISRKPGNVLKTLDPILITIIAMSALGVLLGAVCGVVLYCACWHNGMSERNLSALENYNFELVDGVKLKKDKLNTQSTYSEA

**Q.** For `CC1(C)O[C@@H]2[C@H](O1)[C@H](CN(CCNC(=N)N)C(=N)N)O[C@@H]2CC(=O)NCCc1c[nH]c2ccccc12`, which IC50 is on record?
**A.** The IC50 was 92 µM.

**Q.** For `CC(C)C[C@H](NC(=O)[C@H](Cc1c[nH]c2ccccc12)NC(=O)[C@@H](NC(=O)[C@H](C)NC(=O)CCCCCNC(=O)c1ccc(-c2c3nc(c(-c4ccccc4)c4ccc([nH]4)c(-c4ccccc4)c4nc(c(-c5ccccc5)c5ccc2[nH]5)C=C4)CC3)cc1)[C@@H](C)O)C(=O)N1CCC[C@H]1C(=O)N1CCC[C@H]1C(=O)N[C@@H](CCCNC(=N)N)C(=O)O` ({X1-Ahx}-ATWLPPR-OH), which IC50 is on record?
**A.** The IC50 was 171 µM.

molecular target: T1, Neuropilin-1; experiment: Inhibition of VEGF binding to NRP1 expressed in CHO cells; format: cell-based

**Q.** How did the IC50 turn out when H-ATWLPPR-OH was run?
**A.** Its IC50 is 19 µM.

molecular target: T1, Neuropilin-1; experiment: Inhibition of biotinylated VEGF165 binding to recombinant NRP1 at 100 uM after 2 hrs by competitive binding assay
Summary of the method: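 NRP-1-coated wells were blocked with PBS/0.5% BSA for 1 h at 37 °C. Biotinylated VEGF165 was added with competitor at 100 µM for 2 h at room temperature, then washed. Detection used streptavidin-HRP, 20 min at room temperature, stop solution and OD at 450 nm. Results are absorbance relative to blocking-buffer-only wells, three wells per condition.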

**Q.** With `CC1(C)O[C@@H]2[C@H](O1)[C@H](CNCc1ccncc1)O[C@@H]2CC(=O)NCCc1c[nH]c2ccccc12` as the compound, how does the inhibition read?
**A.** The inhibition was “Active”.

**Q.** With `CC(=O)O[C@H](C)CNC(=O)C[C@H]1O[C@@H](CNCCNc2ccccn2)[C@H]2OC(C)(C)O[C@H]21` as the compound, how does the inhibition read?
**A.** Its inhibition is “Active”.

**Q.** `C[C@@H](O)CNC(=O)C[C@H]1O[C@@H](CN(CCNC(=N)N)C(=N)N)[C@H]2OC(C)(C)O[C@H]21` was tested. Which inhibition did it give?
**A.** The inhibition was “Active”.

**Q.** For `CC1(C)O[C@@H]2[C@H](O1)[C@H](CNCc1ccccc1)O[C@@H]2CC(=O)NCCc1c[nH]c2ccccc12`, which inhibition is on record?
**A.** The inhibition was “Active”.

**Q.** With `CC1(C)O[C@@H]2[C@H](O1)[C@H](CNCc1nc3ccccc3[nH]1)O[C@@H]2CC(=O)NCCc1c[nH]c2ccccc12` as the compound, how does the inhibition read?
**A.** The inhibition was “Active”.

**Q.** `CC(C)(C)OC(=O)/N=C(\NCCNC[C@@H]1O[C@H](CC(=O)NCCc2c[nH]c3ccccc23)[C@@H]2OC(C)(C)O[C@@H]21)NC(=O)OC(C)(C)C` was tested. Which inhibition did it give?
**A.** Its inhibition is “Active”.

**Q.** How did the inhibition turn out when `C[C@@H](O)CNC(=O)C[C@H]1O[C@@H](CNCc2nc3ccccc3[nH]2)[C@H]2OC(C)(C)O[C@H]21` was run?
**A.** Its inhibition is “Active”.

**Q.** How did the inhibition turn out when `CC(=O)O[C@H](C)CNC(=O)C[C@H]1O[C@@H](CNCCN/C(=N\C(=O)OC(C)(C)C)NC(=O)OC(C)(C)C)[C@H]2OC(C)(C)O[C@H]21` was run?
**A.** Its inhibition is “Active”.

**Q.** `CC(=O)O[C@H](C)CNC(=O)C[C@H]1O[C@@H](CNCCc2nc3ccccc3[nH]2)[C@H]2OC(C)(C)O[C@H]21` was tested. Which inhibition did it give?
**A.** The inhibition was “Active”.

**Q.** `C[C@@H](O)CNC(=O)C[C@H]1O[C@@H](CNCCc2nc3ccccc3[nH]2)[C@H]2OC(C)(C)O[C@H]21` was tested. Which inhibition did it give?
**A.** The inhibition was “Active”.

**Q.** `CC(=O)O[C@H](C)CNC(=O)C[C@H]1O[C@@H](CNCc2nc3ccccc3[nH]2)[C@H]2OC(C)(C)O[C@H]21` was tested. Which inhibition did it give?
**A.** Its inhibition is “Active”.

**Q.** Which inhibition does the source give for `CC1(C)O[C@@H]2[C@H](O1)[C@H](CNCCN)O[C@@H]2CC(=O)NCCc1c[nH]c2ccccc12` here?
**A.** The inhibition was “Active”.

**Q.** For `CC1(C)O[C@@H]2[C@H](O1)[C@H](CNCCNC(=N)N)O[C@@H]2CC(=O)NCCc1c[nH]c2ccccc12`, which inhibition is on record?
**A.** The inhibition was “Active”.

**Q.** Which inhibition does the source give for `CC1(C)O[C@@H]2[C@H](O1)[C@H](CNCCNc1ncccn1)O[C@@H]2CC(=O)NCCc1c[nH]c2ccccc12` here?
**A.** The inhibition was “Active”.

**Q.** `C[C@@H](O)CNC(=O)C[C@H]1O[C@@H](CNCc2ccccc2)[C@H]2OC(C)(C)O[C@H]21` was tested. Which inhibition did it give?
**A.** Its inhibition is “Active”.

**Q.** `C[C@@H](O)CNC(=O)C[C@H]1O[C@@H](CN[C@@H](CCCNC(=N)N)C(=O)O)[C@H]2OC(C)(C)O[C@H]21` was tested. Which inhibition did it give?
**A.** The inhibition was “Active”.

**Q.** For `CC(=O)O[C@H](C)CNC(=O)C[C@H]1O[C@@H](CNCc2ccncc2)[C@H]2OC(C)(C)O[C@H]21`, which inhibition is on record?
**A.** The inhibition was “Active”.

**Q.** Which inhibition does the source give for `C[C@@H](O)CNC(=O)C[C@H]1O[C@@H](CNCCNc2ccccn2)[C@H]2OC(C)(C)O[C@H]21` here?
**A.** Its inhibition is “Active”.

**Q.** With `CC1(C)O[C@@H]2[C@H](O1)[C@H](CNCCNC(=O)OCc1ccccc1)O[C@@H]2CC(=O)NCCc1c[nH]c2ccccc12` as the compound, how does the inhibition read?
**A.** The inhibition was “Active”.

**Q.** For `CC(=O)O[C@H](C)CNC(=O)C[C@H]1O[C@@H](CNCCNC(=O)OCc2ccccc2)[C@H]2OC(C)(C)O[C@H]21`, which inhibition is on record?
**A.** Its inhibition is “Active”.

**Q.** How did the inhibition turn out when `CC1(C)O[C@@H]2[C@H](O1)[C@H](CN[C@@H](CCCNC(=N)N)C(=O)O)O[C@@H]2CC(=O)NCCc1c[nH]c2ccccc12` was run?
**A.** The inhibition was “Active”.

**Q.** For `CC1(C)O[C@@H]2[C@H](O1)[C@H](CN(CCN/C(=N/C(=O)OCc1ccccc1)NC(=O)OCc1ccccc1)/C(=N/C(=O)OCc1ccccc1)NC(=O)OCc1ccccc1)O[C@@H]2CC(=O)NCCc1c[nH]c2ccccc12`, which inhibition is on record?
**A.** The inhibition was “Active”.

**Q.** For `CC1(C)O[C@@H]2[C@H](O1)[C@H](CNCCc1nc3ccccc3[nH]1)O[C@@H]2CC(=O)NCCc1c[nH]c2ccccc12`, which inhibition is on record?
**A.** The inhibition was “Active”.

**Q.** For `COC(=O)[C@H](CCCNC(=N)N)NC[C@@H]1O[C@H](CC(=O)NCCc2c[nH]c3ccccc23)[C@@H]2OC(C)(C)O[C@@H]21`, which inhibition is on record?
**A.** Its inhibition is “Active”.

**Q.** With `C[C@@H](O)CNC(=O)C[C@H]1O[C@@H](CNCc2ccncc2)[C@H]2OC(C)(C)O[C@H]21` as the compound, how does the inhibition read?
**A.** Its inhibition is “Active”.

**Q.** `CC1(C)O[C@@H]2[C@H](O1)[C@H](CN1CCN(C(=N)N)C1=O)O[C@@H]2CC(=O)NCCc1c[nH]c2ccccc12` was tested. Which inhibition did it give?
**A.** The inhibition was “Active”.

**Q.** With `CC(=O)O[C@H](C)CNC(=O)C[C@H]1O[C@@H](CNCCN)[C@H]2OC(C)(C)O[C@H]21` as the compound, how does the inhibition read?
**A.** Its inhibition is “Active”.

**Q.** For H-ATWLPPR-OH, which inhibition is on record?
**A.** The inhibition was “Active”.

**Q.** For `COC(=O)[C@H](CCCNC(=N)N)NC[C@@H]1O[C@H](CC(=O)NC[C@@H](C)OC(C)=O)[C@@H]2OC(C)(C)O[C@@H]21`, which inhibition is on record?
**A.** Its inhibition is “Active”.

**Q.** For `CC1(C)O[C@@H]2[C@H](O1)[C@H](CNCCNc1ccccn1)O[C@@H]2CC(=O)NCCc1c[nH]c2ccccc12`, which inhibition is on record?
**A.** Its inhibition is “Active”.

**Q.** For `CC1(C)O[C@@H]2[C@H](O1)[C@H](CN(CCNC(=N)N)C(=N)N)O[C@@H]2CC(=O)NCCc1c[nH]c2ccccc12`, which inhibition is on record?
**A.** Its inhibition is 65%.

**Q.** `CC(C)(C)OC(=O)/N=C(/NC(=O)OC(C)(C)C)N1CCN(C[C@@H]2O[C@H](CC(=O)NCCc3c[nH]c4ccccc34)[C@@H]3OC(C)(C)O[C@@H]32)C1=O` was tested. Which inhibition did it give?
**A.** Its inhibition is “Active”.

**Q.** `CC(=O)O[C@H](C)CNC(=O)C[C@H]1O[C@@H](CNCCNC(=N)N)[C@H]2OC(C)(C)O[C@H]21` was tested. Which inhibition did it give?
**A.** The inhibition was “Active”.

**Q.** `CC(C)C[C@H](NC(=O)[C@H](Cc1c[nH]c2ccccc12)NC(=O)[C@@H](NC(=O)[C@H](C)NC(=O)CCCCCNC(=O)c1ccc(-c2c3nc(c(-c4ccccc4)c4ccc([nH]4)c(-c4ccccc4)c4nc(c(-c5ccccc5)c5ccc2[nH]5)C=C4)CC3)cc1)[C@@H](C)O)C(=O)N1CCC[C@H]1C(=O)N1CCC[C@H]1C(=O)N[C@@H](CCCNC(=N)N)C(=O)O` ({X1-Ahx}-ATWLPPR-OH) was tested. Which inhibition did it give?
**A.** Its inhibition is “Active”.

**Q.** For `CC(=O)O[C@H](C)CNC(=O)C[C@H]1O[C@@H](CN(CCN/C(=N/C(=O)OCc2ccccc2)NC(=O)OCc2ccccc2)/C(=N/C(=O)OCc2ccccc2)NC(=O)OCc2ccccc2)[C@H]2OC(C)(C)O[C@H]21`, which inhibition is on record?
**A.** The inhibition was “Active”.
